Screens from PubChem.
Cl transport mod: KCC2 cotransporter modulators, thallium flux, primary screen, cell-based, HEK293 KCC2, FluoZin-2 fluorescence, MLSMR; Solute carrier family 12 member 5 (Homo sapiens), Q9H2X9; KCC2 cells, thallium flux FluoZin-2 fluorescence; B-score of Tl+ flux slope (higher = more flux/activation; lower = inhibition) at 10 µM; 190,000 tested, 2.2% active;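 active = thallium flux slope and its plate-corrected score both differing from the plate sample mean at a set confidence after two filtering rounds, in either direction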;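 also: slope of fluorescence scaled to starting intensity during 10 to 20 s after thallium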
Target sequence (Q9H2X9 whole entry, looked up): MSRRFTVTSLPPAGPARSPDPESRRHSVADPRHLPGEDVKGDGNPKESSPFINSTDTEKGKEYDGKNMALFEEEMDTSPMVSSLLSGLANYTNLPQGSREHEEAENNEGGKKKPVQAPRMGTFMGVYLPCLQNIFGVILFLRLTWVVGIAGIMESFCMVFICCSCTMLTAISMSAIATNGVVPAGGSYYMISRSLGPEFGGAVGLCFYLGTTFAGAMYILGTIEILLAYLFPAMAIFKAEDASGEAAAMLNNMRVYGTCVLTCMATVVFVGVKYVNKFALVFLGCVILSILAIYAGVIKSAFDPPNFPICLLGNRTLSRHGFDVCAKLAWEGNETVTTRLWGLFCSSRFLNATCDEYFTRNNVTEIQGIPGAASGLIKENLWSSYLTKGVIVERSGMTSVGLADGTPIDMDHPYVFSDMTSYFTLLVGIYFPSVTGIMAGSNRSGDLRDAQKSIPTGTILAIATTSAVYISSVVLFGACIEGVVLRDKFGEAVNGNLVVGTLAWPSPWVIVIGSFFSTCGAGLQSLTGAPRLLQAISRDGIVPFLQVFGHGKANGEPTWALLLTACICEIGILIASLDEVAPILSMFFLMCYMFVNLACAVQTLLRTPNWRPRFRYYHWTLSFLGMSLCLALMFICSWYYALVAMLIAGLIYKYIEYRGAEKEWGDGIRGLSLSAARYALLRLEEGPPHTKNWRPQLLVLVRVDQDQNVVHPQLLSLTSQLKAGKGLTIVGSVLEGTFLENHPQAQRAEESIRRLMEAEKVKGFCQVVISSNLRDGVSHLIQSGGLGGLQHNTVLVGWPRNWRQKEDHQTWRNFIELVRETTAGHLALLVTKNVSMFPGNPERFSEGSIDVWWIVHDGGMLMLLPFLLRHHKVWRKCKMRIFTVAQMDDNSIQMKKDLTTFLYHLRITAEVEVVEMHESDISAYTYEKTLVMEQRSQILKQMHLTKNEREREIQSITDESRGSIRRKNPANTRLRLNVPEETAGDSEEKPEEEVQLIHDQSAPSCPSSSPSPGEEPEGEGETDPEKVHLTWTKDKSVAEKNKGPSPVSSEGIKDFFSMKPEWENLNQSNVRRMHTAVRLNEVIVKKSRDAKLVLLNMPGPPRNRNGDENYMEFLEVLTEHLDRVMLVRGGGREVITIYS
Diaphorase act: compounds boosting diaphorase resazurin reduction – biochemical, uHTS, resorufin fluorescence, counter-screen for diaphorase-coupled primary assays, primary screen | 190,000 tested, 0.005% active | activation factor at 20 µM | Diaphorase/resazurin coupled assay, 16 min; hits give high values; 1 = vehicle wells, 0 = NADH-free wells | AID 1229, 2008;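 active = diaphorase activity raised at least twofold by the compound at 20 µM; inactive = activation factor below 2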
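Material: Clostridium kluyveri diaphorase, purified enzyme; Quantity: enzyme 0.07 U/mL final; Medium: HEPES pH 7.4 buffer with MgCl2 and Tween 20; Dosing: single compound dose of 20 µM, 1% DMSO final; Schedule: 16 min reaction at room temperature; Measured by: red resorufin fluorescence at 544/590 nm excitation/emission.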
WT yeast gro inh: growth inhibition of WT strain, primary screen, mitochondrial fusion inhibitor project, WT and mutant strains, chemical genetic. mitochondrial fusion phenotypic screen. inhibition, % at 10 µM. 190,000 tested, 2.1% active. AID 1362, 2008; in the data active = inhibition above about 58%; tested in S. cerevisiae
ROMK mod: ROMK potassium channel modulators, primary screen, cell-based, thallium flux, MLSMR library; 130,000 tested, 2% active; AID 1918, 2009; B-score at 10 µM; Tet-inducible ROMK, thallium flux fluorescence; actives lie on both sides; ATP-sensitive inward rectifier potassium channel 1 (Homo sapiens), P48048;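 active = signal ratio slope over the read window, or its plate-corrected B-score, at least 3 SD from the plate mean, either direction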;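 also: B-score of the F/F0 ratio slope over 7 to 12 s after thallium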
Lmaj promast: Leishmania major promastigote growth inhibition, primary screen; Leishmania major promastigotes, resazurin fluorescence viability; inhibition, % at 10 µM; 200,000 tested, 9% active; in the data active = inhibition above about 50%;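 also: promastigotes grown with compound for 44 hours at 28 °C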
Diaphorase inh: diaphorase inhibitors and chemical oxidizers, primary screen, counter-screen for diaphorase-coupled primary assays, biochemical, uHTS, resorufin fluorescence; diaphorase resazurin-to-resorufin fluorescence, NADH, 16 min; bacterial (C. kluyveri) enzyme, not human; inhibition, % at 20 µM; 190,000 tested, 0.69% active; AID 1217, 2008;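 active = primary screen inhibition at 20 µM above a set limit, cut at about 50% in these data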
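controls = No-NADH positive control and DMSO neutral control | system = Clostridium kluyveri diaphorase enzyme | timing = reaction incubation of 16 min at room temperature | signal = resorufin fluorescence 544/590 nm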
Large screens that a line does not name were inactive. The list is not random: actives were taken first. Their share in the collection is about 12%.

COCCNc1nnnc2c1sc1nc(N3CCOCC3)c3c(c12)CCCC3	Lmaj promast 62
O=C(CSCc1ccccc1)NCCCN1CCOCC1	none
Cc1ccc(CSc2ncnc3c2cnn3Cc2ccccc2)cc1	WT yeast gro inh 76
O=C(c1cc(Br)c(Br)s1)N1CCN(C/C=C/c2ccccc2)CC1	WT yeast gro inh 64
COc1cc(NC(=S)NC(C)(C)C)c(OC)cc1Cl	Lmaj promast 67
COC(=O)N/N=C/c1cn(Cc2c(Cl)cccc2Cl)c2ccccc12	WT yeast gro inh 63 (no result: ROMK mod)
CCOC(=O)C1CCCN(Cc2cn[nH]c2-c2ccc(F)cc2F)C1 (stereo not given)	none
CC1=NN(c2nc(-c3ccc(C)cc3)cs2)C(=O)C1N=Nc1ccc2ccccc2c1 (stereo not given)	none (no result: Cl transport mod, ROMK mod)
C/C(=N/Nc1ccc(C(=O)O)cc1)c1ccc(O)c(O)c1O	Diaphorase inh 61
CN(C)CC1CCCCC1OC(=O)c1ccc(Cl)cc1 (stereo not given)	Lmaj promast 57.2 (no result: ROMK mod)
CCn1c(C)nc2cc(C(=O)OC(C(F)(F)C(F)F)C(F)(F)C(F)F)ccc21	Lmaj promast 100 (no result: ROMK mod)
COCCN1Cc2cccc(C(=O)Nc3c(C)cc(C)cc3C)c2C1=O	Lmaj promast 72
CN1CCN(CC(O)COc2ccc(C34CC5CC(CC(C5)C3)C4)cc2)CC1 (stereo not given)	WT yeast gro inh 97, Lmaj promast 100 (no result: ROMK mod)
O=C(NCc1csc(-c2cccs2)n1)c1cccc(Cl)c1	none (no result: Diaphorase act, WT yeast gro inh, ROMK mod, Lmaj promast, Diaphorase inh)
OCCNCCCOc1ccc(Cl)cc1Br	Lmaj promast 87 (no result: ROMK mod)
O=C(Nc1c(-c2ccccc2)nc2ccc(Cl)cn12)c1cccs1	Lmaj promast 79
CC1=C(C(=O)Nc2cc(C)ccc2C)C(c2cccs2)NC(=S)N1 (stereo not given)	none (no result: ROMK mod)
CCCCC(=O)Nc1ccc(NC(=S)NC(=O)CC)cc1OC	none
Cc1ccc(O)c(NC2=C(Cl)C(=O)N(Cc3ccccc3)C2=O)c1	Diaphorase inh 51
CCNc1nc(NCC)nc(N(C)N)n1	none (no result: Cl transport mod, ROMK mod)
O=C(Cn1cc(C(=O)C2CC2)c2ccccc21)NCc1ccc2c(c1)OCO2	none (no result: ROMK mod)
COc1ccc(/C=N/NC(=O)CN(C2=NS(=O)(=O)c3ccccc32)c2ccccc2)cc1	Lmaj promast 56
CCOc1cc(CNc2ccc(N3CCCCC3)cc2)cc(Br)c1OCC(=O)NC(C)(C)C	WT yeast gro inh 65 (no result: ROMK mod)
CCCOc1ccc(-c2nc(C#N)c(NCC3CCCO3)o2)cc1 (stereo not given)	Lmaj promast 92 (no result: Cl transport mod)
CCNS(=O)(=O)c1ccc(NC(=O)CC(C)c2ccccc2)cc1 (stereo not given)	none
COc1ccc(Nc2nc(N)c([N+](=O)[O-])c(NCCO)n2)cc1	none (no result: Diaphorase act, WT yeast gro inh, Lmaj promast, Diaphorase inh)
CC(OC(=O)c1cccc(N2C(=O)c3ccccc3C2=O)c1)C(=O)Nc1ccc(N(C)C)cc1 (stereo not given)	Lmaj promast 56 (no result: ROMK mod)
Cc1ccc(/C=C/C(=O)N2CCCC(C)C2)cc1 (stereo not given)	none (no result: ROMK mod)
Cc1nc(N2CCCCC2)c2c(C)c(C(=O)Nc3cccc(C(F)(F)F)c3)sc2n1	WT yeast gro inh 70, Lmaj promast 62 (no result: ROMK mod)
O=C(N/C(=C\c1ccc(-c2ccccc2)o1)C(=O)N1CCOCC1)c1ccccc1	Cl transport mod -7.3, ROMK mod -3
CCOC(=O)C1(Cc2cccc(F)c2)CCN(Cc2cn(CC)nc2C)CC1	Lmaj promast 70.9
CCOc1ccc(N2C(=O)CC(n3ccc(C)n3)C2=O)cc1 (stereo not given)	none
COc1cc(C(=O)NCCCNc2nc3cc(C)c(C)cc3cc2C#N)cc(OC)c1OC	none
CC(=O)NC(C)CCc1ccccc1 (stereo not given)	none (no result: Diaphorase act, WT yeast gro inh, ROMK mod, Lmaj promast, Diaphorase inh)
O=C(c1ccccc1OCc1ccccc1Br)N1CCN(c2ncccn2)CC1	Lmaj promast 68 (no result: ROMK mod)
CC(/C=N/NC(=O)c1cc(-c2ccc(Cl)cc2)nc2ccccc12)=C\c1ccco1	Lmaj promast 61.9
CN(C(=O)CSc1nnc(-c2cccnc2)n1-c1ccccc1F)C1CCS(=O)(=O)C1 (stereo not given)	none
Cc1cc(OCCCCCNCCO)ccc1Cl	Lmaj promast 100.0
O=C(NC1CCS(=O)(=O)C1)/C(=C/c1ccco1)NC(=O)c1ccccc1 (stereo not given)	Diaphorase inh 55 (no result: Cl transport mod)
Cc1ccc(N2C(=O)C3NN=C(C(=O)OCc4ccccc4)C3C2=O)c(C)c1 (stereo not given)	none
CCCCn1c(=O)[nH]c2nc3cc(N)ccc3nc2c1=O	Diaphorase inh 67 (no result: ROMK mod)
Cc1ccsc1C1NC(=O)c2c(sc3c2CCN(C)C3)N1 (stereo not given)	Lmaj promast 88 (no result: ROMK mod)
COc1ccc(-c2cn[nH]c2-c2ccc(OCc3ccc([N+](=O)[O-])cc3)cc2O)cc1	WT yeast gro inh 68.2 (no result: ROMK mod)
CCCCc1ccc(NC(=S)NCCc2ccc(F)cc2)cc1	WT yeast gro inh 68
Cc1nc2ccc(NC(=O)c3ccccc3)cc2s1	none
O=C(CCN1CCCCC1)Nc1ccc(Br)cc1	none (no result: ROMK mod)
CCN(CC)CCCNC(=O)Cn1nc([N+](=O)[O-])c(Cl)c1C	none
O=C(CC(=O)NC1CCCCC1)N/N=C/c1cccc2ccccc12	none (no result: Cl transport mod, ROMK mod)
O=C(NCC(c1cccnc1)N1CCN(c2ccccc2)CC1)c1ccc2c(c1)OCO2 (stereo not given)	Lmaj promast 88
COc1cccc(CN2CCN(c3cccc(C(F)(F)F)c3)CC2)c1OC	none (no result: ROMK mod)
Cc1ccc(S(=O)(=O)N(C(=O)c2ccncc2)c2ccc(OC(=O)c3ccncc3)c3ccccc23)c(C)c1	Lmaj promast 98.3
CC(C)(C)c1ccc(/C=C/C(=O)Nc2nncs2)cc1	none
O=Cc1cc2ccccc2nc1SCc1ccc(Cl)c(Cl)c1	Lmaj promast 95 (no result: ROMK mod)
CCOC(=O)c1cc2c(=O)n3ccccc3nc2n(Cc2ccco2)c1=NC(=O)c1ccc(OC)cc1OC	none (no result: Cl transport mod)
CCCc1nnc(SCC(=O)N2CCCC(C)C2)n1CC1CCCO1 (stereo not given)	none (no result: ROMK mod)
CCc1nc(Sc2nnnn2-c2ccccc2)c2c3c(sc2n1)CCCC3	Lmaj promast 98
Cc1cccc(C)c1NC(=S)N1CCC(N(C)CC2CCCO2)CC1 (stereo not given)	none (no result: WT yeast gro inh)
